From ChEMBL document CHEMBL1123501, “Inactivation of leukocyte elastase by aryl azolides and sulfonate salts. Structure-activity relationship studies” (J Med Chem, 1986)
Calls of active or inactive are those of the source. No cut-off for these calls is given here.

Target: T1, Neutrophil elastase (Homo sapiens) (UniProt P08246)
T1 sequence (whole entry): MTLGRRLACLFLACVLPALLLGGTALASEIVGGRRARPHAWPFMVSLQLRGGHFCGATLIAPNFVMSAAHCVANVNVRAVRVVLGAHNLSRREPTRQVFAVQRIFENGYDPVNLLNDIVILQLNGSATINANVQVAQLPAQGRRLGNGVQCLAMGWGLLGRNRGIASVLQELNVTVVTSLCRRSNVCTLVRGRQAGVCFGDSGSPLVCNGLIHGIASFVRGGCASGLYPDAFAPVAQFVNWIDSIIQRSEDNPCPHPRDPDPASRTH
Test: Compound was evaluated for the inhibitory activity against human Leukocyte elastase; Inactive
Procedure, shortened: (§1)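 Human leukocyte elastase (enzyme stock 3.4 × 10⁻⁵ M in pH 5.5 acetate) incubated at 25 °C with inhibitor (DMSO stock 3.4 × 10⁻⁴ M) in Tris buffer pH 7.2. The inhibitor:enzyme ratio was 10–50. Aliquots taken over time were added to MeOSuc-Ala-Ala-Pro-Val-pNA (stock 3.15 × 10⁻² M). Residual activity was read at 410 nm for 2 min after 30 s, against a DMSO control.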

Row | K obs / 1 | SMILES
1 | inactive | O=C(NCc1cccc(C(F)(F)F)c1)n1ccnc1
2 | inactive | O=C(NCc1cccc(F)c1)n1ccnc1
3 | inactive | O=C(NCc1ccc(C(F)(F)F)cc1)n1ccnc1
4 | inactive | O=C(Nc1ccccc1C(F)(F)F)n1ccnc1
5 | inactive | O=C(Nc1cccc(C(F)(F)F)c1)n1ccnc1
6 | inactive | O=C(Nc1cccc(F)c1)n1ccnc1

Target: T1, Neutrophil elastase (Homo sapiens)
Test: Inhibitory activity against human Leukocyte elastase
Procedure, shortened: as §1

Row | K obs / 1 | SMILES
7 | 483 M⁻¹ s⁻¹ | O=C(NCCc1cccc(C(F)(F)F)c1)n1ccnc1
8 | 500 M⁻¹ s⁻¹ | O=C(Nc1cn(-c2ccccc2)cn1)n1ccccc1=O
9 | 11700 M⁻¹ s⁻¹ | O=C(Nc1cn(-c2cccc(C(F)(F)F)c2)cn1)n1ccccc1=O
10 | 927 M⁻¹ s⁻¹ | O=C(Nc1cn(-c2ccccc2)cn1)ON1C(=O)CCC1=O
11 | 6640 M⁻¹ s⁻¹ | COC(=O)C(Cc1ccccc1)NC(=O)ON1C(=O)CCC1=O (centres undefined)
12 | 4 M⁻¹ s⁻¹ | O=C(NCCc1ccccc1)S(=O)(=O)O
13 | 57 M⁻¹ s⁻¹ | COC(=O)C(Cc1cccc(F)c1)NC(=O)S(=O)(=O)O (racemic)
14 | 2070 M⁻¹ s⁻¹ | COC(=O)C(Cc1ccccc1)NC(=O)n1ccnc1 (centres undefined)
15 | 13 M⁻¹ s⁻¹ | COC(=O)C(Cc1cccc(C(F)(F)F)c1)NC(=O)S(=O)(=O)O (racemic)
16 | 38 M⁻¹ s⁻¹ | O=C(NCCc1cccc(F)c1)n1ccnc1
17 | 823 M⁻¹ s⁻¹ | O=C(Nc1cn(-c2cccc(F)c2)cn1)ON1C(=O)CCC1=O
18 | 13500 M⁻¹ s⁻¹ | O=C(Nc1cn(-c2cccc(C(F)(F)F)c2)cn1)ON1C(=O)CCC1=O
19 | 318 M⁻¹ s⁻¹ | COC(=O)C(Cc1cccc(F)c1)NC(=O)n1ccnc1 (centres undefined)
20 | 317 M⁻¹ s⁻¹ | O=C(Nc1cn(-c2cccc(F)c2)cn1)n1ccccc1=O
21 | 18 M⁻¹ s⁻¹ | O=C(NCCc1cccc(F)c1)S(=O)(=O)O
22 | 35 M⁻¹ s⁻¹ | O=C(NCCc1ccccc1)n1ccnc1
23 | 1100 M⁻¹ s⁻¹ | COC(=O)C(Cc1cccc(C(F)(F)F)c1)NC(=O)n1ccnc1 (centres undefined)
24 | 550 M⁻¹ s⁻¹ | COC(=O)C(Cc1ccccc1)NC(=O)S(=O)(=O)O (racemic)
25 | 2330 M⁻¹ s⁻¹ | COC(=O)C(Cc1ccccc1)NC(=O)n1ccccc1=O (centres undefined)

Target: T1, Neutrophil elastase (Homo sapiens)
Test: Inhibitory activity against human Leukocyte elastase; inactive (at 243-fold excess of inhibitor over enzyme)

Row | K obs / 1 | SMILES
26 | inactive | O=C(NCc1cccc(C(F)(F)F)c1)S(=O)(=O)O
27 | inactive | O=C(Nc1cccc(F)c1)S(=O)(=O)O
28 | inactive | O=C(Nc1cccc(C(F)(F)F)c1)S(=O)(=O)O
29 | inactive | O=C(NCc1cccc(F)c1)S(=O)(=O)O
30 | inactive | O=C(Nc1cccc(Cl)c1)S(=O)(=O)O
31 | inactive | O=C(Nc1ccccc1C(F)(F)F)S(=O)(=O)O
32 | inactive | O=C(Nc1ccccc1)S(=O)(=O)O
33 | inactive | O=C(Nc1ccc(Cl)cc1)S(=O)(=O)O
34 | inactive | O=C(Nc1ccc(C(F)(F)F)cc1)S(=O)(=O)O
